STAT3 act: IL-6 driven STAT3 reporter potentiators, primary screen, U3A cells, luciferase, luminescence, MLSCN library. IL-6 STAT3-luciferase reporter; 100% = signal with IL-6 EC80 alone. AID 871, 2007. activation (% of control), % at 5.6 µM. 190,000 tested, 0.91% active;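 active = activation above the screen-wide mean of compound activation plus 3 SD, cut at about 130% in these data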
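system = STAT3-luciferase reporter U3A cells | reagent = IL-6 stimulus at 33 ng/mL final | timing = 1 h compound pre-exposure, 6 h IL-6 stimulation, 37 °C | measured by = luminescence | evaluation = % activation versus median of IL-6-stimulated wells | control set = IL-6-only wells as 100% reference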
AHR act: AHR activators, primary screen, cell-based, luminescence, luciferase reporter, human; AHR-responsive luciferase reporter cells; Aryl hydrocarbon receptor (Homo sapiens), P35869; AID 2796, 2010; activation, % at 5 µM; 320,000 tested, 2.5% active; in the data active = activation above about 47%
ABCB6 inh 2: ABCB6 transporter inhibitors, primary screen, K562-ABCB6 cells, flow cytometry, MLPCN library; ATP-binding cassette sub-family B member 6 (Homo sapiens), Q9NP58; AID 602162, 2011; 360,000 tested, 0.19% active; fluorescence ratio to DMSO, % at 10 µM; K562-ABCB6 porphyrin accumulation, 1 h; active compounds read low;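 active = fluorescence ratio to DMSO below 75%, the collection mean minus 3 SD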;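 note: signal is porphyrin accumulated inside mitochondria; lower ratio means ABCB6 inhibition with less porphyrin fluorescence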
Target sequence (Q9NP58 whole entry, looked up): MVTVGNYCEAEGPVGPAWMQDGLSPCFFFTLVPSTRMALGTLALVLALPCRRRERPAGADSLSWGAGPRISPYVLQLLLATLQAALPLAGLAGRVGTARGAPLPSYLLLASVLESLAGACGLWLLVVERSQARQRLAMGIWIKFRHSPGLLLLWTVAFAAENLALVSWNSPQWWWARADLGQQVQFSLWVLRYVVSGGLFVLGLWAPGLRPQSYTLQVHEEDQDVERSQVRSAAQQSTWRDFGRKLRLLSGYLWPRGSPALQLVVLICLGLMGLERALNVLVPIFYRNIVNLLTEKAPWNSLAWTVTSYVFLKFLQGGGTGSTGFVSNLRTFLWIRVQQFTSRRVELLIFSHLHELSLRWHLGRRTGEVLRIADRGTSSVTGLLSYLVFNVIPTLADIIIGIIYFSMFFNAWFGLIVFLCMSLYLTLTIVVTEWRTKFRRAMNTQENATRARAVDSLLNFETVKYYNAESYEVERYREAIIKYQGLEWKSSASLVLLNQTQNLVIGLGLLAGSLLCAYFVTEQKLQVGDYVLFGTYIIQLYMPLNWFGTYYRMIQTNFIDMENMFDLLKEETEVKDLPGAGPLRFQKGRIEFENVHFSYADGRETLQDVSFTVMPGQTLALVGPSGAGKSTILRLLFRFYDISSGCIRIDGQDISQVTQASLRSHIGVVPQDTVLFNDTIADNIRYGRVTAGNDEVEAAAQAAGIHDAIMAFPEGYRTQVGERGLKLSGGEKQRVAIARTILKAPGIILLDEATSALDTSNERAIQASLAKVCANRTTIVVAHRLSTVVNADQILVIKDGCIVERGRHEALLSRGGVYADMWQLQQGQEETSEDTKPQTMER
FXN GAA850 act: FXN promoter activators, primary screen, cell-based, luciferase luminescence, HEK293 lucGAA850; HEK293 lucGAA850 FXN promoter luciferase reporter, 24 h; percent of 10 µM SAHA response; activation, % at 6 µM; 360,000 tested, 0.56% active;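 active = activation above the average of all compounds screened plus 3 SD, cutoff fixed separately per campaign, cut at about 7.5% in these data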
AHR act cf: AHR activators, confirmation, cell-based, luminescence, luciferase reporter, human; 2,300 tested, 87% active; shares compounds with AHR act; activation, % at 9 µM; AID 2845, 2010; human cells, AHR-responsive luciferase reporter; in the data active = activation above about 49%;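 note: HepG2 hepatoma cells carrying a DRE-driven firefly luciferase reporter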
PXR act counter: human PXR activators, counter-screen for AHR activator project, cell-based, luciferase luminescence; shares compounds with AHR act; cell-based PXR reporter; activation, % at 11.6 µM; 2,300 tested, 88% active; AID 434939, 2010; in the data active = activation above about 11%;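 note: human hepatoma DPX-2 cells expressing full-length human PXR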
Large screens that a line does not name were inactive (follow-up assays come after a bar, where shown). Most compounds without a hit are left out; they make up all but 3.3% or so of the library.

O=C1CCN(Cc2ccccc2)C=C1c1ccc2ccccc2c1	AHR act 83.5 (no result: STAT3 act) | AHR act cf 108.0 | PXR act counter 39.6
CSc1nc(C(=O)N2CCCC(Nc3ccc(C)c(C)c3)C2)cs1 (stereo not drawn)	AHR act 108 (no result: STAT3 act) | AHR act cf 75 | PXR act counter 119
CN(C)c1ccc(NC(=O)/C=C/c2c(Cl)cccc2Cl)cc1	AHR act 100 | AHR act cf 147 | PXR act counter 87
C=CCN(C(=O)c1ccc2c(c1)nnn2C)c1ccccc1	none (no result: STAT3 act)
CCCCCOc1ccc(C(=O)CCC(=O)NNC(=O)c2ccncc2)cc1	none (no result: STAT3 act, AHR act)
COc1cc(SC)ccc1C(=O)Nc1ccncc1	none
CNC(=O)c1csc(-c2ccc(Cl)cc2)n1	none
O=C(Nc1ccccc1)c1cc(C2CCCCN2S(=O)(=O)Cc2cccc(C(F)(F)F)c2)on1 (stereo not drawn)	none (no result: STAT3 act, AHR act)
CCCC1=[N+](CC(=O)c2ccc(C)cc2)CCn2cccc21	AHR act 82 | AHR act cf 112 | PXR act counter 22
COc1ccccc1-c1sc2cc3c(cc2c1C#CC1(O)CCCCC1)OCO3	AHR act 103 (no result: STAT3 act) | AHR act cf 101 | PXR act counter 314
Cc1ccc(-c2[nH]nc(N)c2N=Nc2cccc(Cl)c2C)cc1	none (no result: AHR act)
Cc1ccc([N+](=O)[O-])cc1S(=O)(=O)Nc1ccc(OCC(=O)N2CCOCC2)cc1	none (no result: STAT3 act)
CCOC(=O)c1sc(=NC(=O)c2ccc(C)c(C)c2)n(C)c1C	none
COc1ccc(NC(=O)CSc2nnc3c4c(nc(-c5ccccc5)n23)CC(C)(C)OC4)cc1	AHR act 109 | AHR act cf inactive | PXR act counter 25
O=C(COC(=O)c1ccc(O)cc1)NCC1CCCO1 (stereo not drawn)	none
CCCCC(=O)Nc1ccc(NC(=O)c2ccc3c(c2)OCO3)cc1OC	none
Cc1ccc(-n2c(-c3ccc(Cl)cc3Cl)n[nH]c2=S)cc1	none (no result: STAT3 act)
O=C(Nc1cc(F)c(Br)cc1F)c1ccc(Cl)cc1	AHR act 83 (no result: STAT3 act) | AHR act cf 98 | PXR act counter 31
COc1ccc(Nc2nc(C)cc(C)c2C#N)cc1OC	AHR act 113.5 | AHR act cf 58.8 | PXR act counter 20.0
CCOC(=O)/C=C1/SCC(=O)N1CC(=O)c1ccc[nH]1	none (no result: STAT3 act, AHR act)
CCCCCOc1ccc(Cn2ccnc2)cc1[N+](=O)[O-]	AHR act 101 | AHR act cf 75 | PXR act counter 53
Cc1nn(-c2ccccc2)c(Cl)c1/C=N/N1CCN(c2ccccn2)CC1	AHR act 161 | AHR act cf inactive | PXR act counter 27
CCc1ccc(/C(C)=N/NC(=O)c2c[nH]c3ccccc23)s1	AHR act 141 (no result: STAT3 act) | AHR act cf 115 | PXR act counter 59
CCOc1ccccc1NC(=S)N1CCCc2ccccc21	none
COCC(=O)N1CCc2ccc(NC(=O)c3ccc(C(F)(F)F)cc3)cc2C1	AHR act 103 (no result: STAT3 act) | AHR act cf 73
CCN(CC)CCn1c(=N)n(CCO)c2ccccc21	none
O=C(NCc1ccncc1)Nc1cc(Cl)ccc1Cl	AHR act 97 | AHR act cf 63 | PXR act counter 26
C1CCc2c(nc3nnnn3c2NC2CCCC2)C1	none
CCc1ccc(NC(=O)c2ccc3nc(N)sc3c2)cc1	AHR act 99 | AHR act cf 51 | PXR act counter 18
CCOc1ccccc1CNC(=O)c1nn(CC)cc1[N+](=O)[O-]	none
Cc1ccc(NC(=O)c2cccc(C(=O)OC(C)C)n2)c(Br)c1	none

From PubChem
